According to ChEMBL document CHEMBL4007411, “Design, Synthesis, and Biological Evaluation of Coupled Bioactive Scaffolds as Potential Anticancer Agents for Dual Targeting of Dihydrofolate Reductase and Thioredoxin Reductase” (J Med Chem, 2017):
pIC50: −log10 of the molar value. Calls of active or inactive are those of the source. The rule behind the calls is not given here.

What was measured:
Dihydrofolate reductase = target: T1, Dihydrofolate reductase (Homo sapiens, UniProt P00374); assay: Inhibition of recombinant human DHFR assessed as reduction in conversion of DHF to THF measured every 30 secs for 6 mins by UV-Vis spectrophotometric method
T1 sequence (P00374 whole entry): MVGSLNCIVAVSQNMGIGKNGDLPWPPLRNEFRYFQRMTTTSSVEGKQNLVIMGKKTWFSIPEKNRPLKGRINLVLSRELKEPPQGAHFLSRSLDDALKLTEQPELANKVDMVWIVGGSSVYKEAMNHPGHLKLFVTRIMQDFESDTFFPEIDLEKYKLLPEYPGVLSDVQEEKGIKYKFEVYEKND

[1] = target: T2, Thioredoxin reductase 1, cytoplasmic (Rattus norvegicus, UniProt O89049); assay: Inhibition of […] thioredoxin reductase after 30 mins by DTNB reduction assay; conditions: for pIC50: read-out: IC50
T2 sequence (O89049 whole entry): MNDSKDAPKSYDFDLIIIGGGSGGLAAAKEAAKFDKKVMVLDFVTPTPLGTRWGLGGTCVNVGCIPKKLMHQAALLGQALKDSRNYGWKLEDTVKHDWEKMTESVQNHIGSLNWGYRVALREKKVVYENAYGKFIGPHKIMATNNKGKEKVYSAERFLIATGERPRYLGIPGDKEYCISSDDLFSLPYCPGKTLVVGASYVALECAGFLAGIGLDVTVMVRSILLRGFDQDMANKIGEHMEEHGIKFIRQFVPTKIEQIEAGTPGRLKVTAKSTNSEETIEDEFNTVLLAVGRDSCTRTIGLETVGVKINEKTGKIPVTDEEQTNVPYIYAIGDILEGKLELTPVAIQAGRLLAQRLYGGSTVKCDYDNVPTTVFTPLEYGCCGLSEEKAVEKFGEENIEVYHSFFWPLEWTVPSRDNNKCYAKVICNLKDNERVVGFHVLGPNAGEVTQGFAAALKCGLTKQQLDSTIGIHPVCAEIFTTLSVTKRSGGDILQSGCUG
Outline: (§1)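 Rat liver TrxR at 2.1 units/ml preincubated with a range of test concentrations and 200 µM NADPH in 50 mM Tris-HCl, 1 mM EDTA, pH 7.5, at room temperature for 30 or 60 min. Equal volume of buffer with 5 mM DTNB and 200 µM NADPH then added. A412 followed over 2 min. Activity as % of vehicle Vmax; IC50 from log concentration plot.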

[2] = target: T2, Thioredoxin reductase 1, cytoplasmic; assay: Inhibition of […] thioredoxin reductase after 60 mins by DTNB reduction assay; conditions: for pIC50: read-out: IC50; outline: as §1
HCT-116 [3] = assay: Antiproliferative activity against human HCT116 cells after 72 hrs by MTT assay; assay type: functional; conditions: for GI50 / CC50: HCT-116, 72 h; for CC50: read-out: LC50 (the source's name)
Outline: (§2)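 Cells kept in RPMI 1640 with 10% FBS, penicillin and streptomycin at 37°C and 5% CO2. Seeded at 1.0 x 10^4/well and left to adhere overnight. Serial dilutions made in medium from DMSO stocks. MTT at 400 µg/ml final for 4 h, read at T0 and after 72 h. Formazan dissolved in DMSO:glycine pH 10.5, A550. GI50 and LC50 interpolated from absorbance versus log concentration.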

MCF7 = assay: Antiproliferative activity against human MCF7 cells after 72 hrs by MTT assay; assay type: functional; conditions: for GI50 / LC50 (concentration killing 50% of cells present at T0): MCF7, 72 h; outline: as §2
[4] = target: T3, Dihydrofolate reductase (Homo sapiens) (UniProt P00374); assay: Inhibition of DHFR in human HCT116 cell lysate assessed as reduction in conversion of DHF to THF after 16 hrs
T3 sequence (whole entry): T1 sequence (P00374 whole entry)
Outline: (§3)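 HCT116 cells treated 16 h at 0.001 to 1 µM or 40 to 70 µM, then lysed. 400 µg lysate protein in PBS with 50 µM DHF and 200 µM NADPH, with matching controls containing 1 µM methotrexate. A340 decrease followed over 15 min at room temperature. MTX-sensitive rate given as % of DMSO-treated cells. Mean of three independent experiments.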

[5] = target: T3, Dihydrofolate reductase (Homo sapiens); assay: Inhibition of DHFR in human HCT116 cell lysate assessed as reduction in conversion of DHF to THF at 40 to 70 uM after 16 hrs; outline: as §3
[6] = target: T4, Thioredoxin reductase 1, cytoplasmic (Homo sapiens) (UniProt Q16881); assay: Inhibition of thioredoxin reductase in human HCT116 cell lysate using thioredoxin as substrate after 16 hrs by end point insulin assay method
T4 sequence (whole entry): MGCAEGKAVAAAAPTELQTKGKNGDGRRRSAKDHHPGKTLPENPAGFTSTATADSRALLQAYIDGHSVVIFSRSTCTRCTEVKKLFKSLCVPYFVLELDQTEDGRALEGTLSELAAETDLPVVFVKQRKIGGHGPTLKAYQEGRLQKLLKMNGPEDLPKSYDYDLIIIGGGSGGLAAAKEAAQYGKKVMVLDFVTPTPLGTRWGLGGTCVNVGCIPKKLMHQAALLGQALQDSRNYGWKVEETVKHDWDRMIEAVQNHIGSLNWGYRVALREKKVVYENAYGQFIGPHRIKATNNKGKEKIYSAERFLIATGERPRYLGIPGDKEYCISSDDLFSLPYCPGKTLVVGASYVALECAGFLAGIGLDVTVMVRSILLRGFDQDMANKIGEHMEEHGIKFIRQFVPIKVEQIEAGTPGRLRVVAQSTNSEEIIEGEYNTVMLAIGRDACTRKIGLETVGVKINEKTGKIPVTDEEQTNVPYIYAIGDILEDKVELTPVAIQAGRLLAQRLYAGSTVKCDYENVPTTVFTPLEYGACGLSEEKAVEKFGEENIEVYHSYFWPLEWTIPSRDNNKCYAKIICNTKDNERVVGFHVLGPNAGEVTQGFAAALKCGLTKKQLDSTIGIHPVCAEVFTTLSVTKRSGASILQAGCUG
Outline: (§4)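 HCT116 cells treated 16 h at 0.001 to 1 µM or 40 to 70 µM, then lysed. Stopped with 1 mM DTNB and 240 µM NADPH in 6 M guanidine HCl and Tris pH 8.0, read at A412. Given as % of DMSO-treated cells. Mean of three experiments.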

[7] = target: T4, Thioredoxin reductase 1, cytoplasmic (Homo sapiens); assay: Inhibition of thioredoxin reductase in human HCT116 cell lysate using thioredoxin as substrate at 0.001 to 1 uM after 16 hrs by end point insulin assay method
HCT-116 [8] = assay: Upregulation of DHFR protein levels in human HCT116 cell lysate at 40 to 70 uM after 16 hrs by Western blot analysis; assay type: functional, cell-based
Outline: (§5)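 HCT116 plated at 1.5 x 10^6 per 100 mm plate, grown 48 h, then treated 16 h at 40 to 70 µM. Adherent and floating cells pooled and lysed in Triton X-100 buffer with protease inhibitors. Lysates cleared and protein measured by Bradford. Equal protein run on SDS-PAGE and blotted. DHFR or TrxR detected by ECL, β-actin antibody also used. Three independent experiments.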

HCT-116 [9] = assay: Effect on thioredoxin reductase protein levels in human HCT116 cell lysate at 40 to 70 uM after 16 hrs by Western blot analysis; assay type: cell-based; conditions: hct-116, 16 h; outline: as §5
[10] = target: T4, Thioredoxin reductase 1, cytoplasmic (Homo sapiens); assay: Inhibition of thioredoxin reductase in human HCT116 cell lysate using thioredoxin as substrate at 40 to 70 uM after 16 hrs by end point insulin assay method; outline: as §4

SMILES | pIC50 (Dihydrofolate reductase) | pIC50 [1] | pIC50 [2] | GI50 (HCT-116 [3]) [µM] | CC50 (HCT-116 [3]) [µM] | GI50 (MCF7) [µM] | LC50 (concentration killing 50% of cells present at T0) (MCF7) [µM] | inhibition [4] | inhibition [5] | inhibition [6] | inhibition [7] | Activity (HCT-116 [8]) | Activity (HCT-116 [9]) | inhibition [10] | IC50 [1] | IC50 [2] | growth inhibition (GI) (HCT-116 [3]) | growth inhibition (GI) (MCF7)
CC1(C)N=C(N)N=C(N)N1OCCCCOc1cccc(C(=O)/C=C/c2ccccc2)c1 | 8.38 | 4.95 | 5.17 | 0.051 | 30.3 | 0.122 | 11.3 | Dose-dependent effect | Active | Dose-dependent effect | inactive |  |  |  |  |  |  | 
CC1(C)N=C(N)N=C(N)N1OCCCOc1ccc(C(=O)/C=C/c2ccccc2)cc1 | 8.04 | 4.31 | 4.49 | 0.016 | 55.2 | 0.085 | 34 |  |  |  |  |  |  |  |  |  |  | 
CN(Cc1cnc2nc(N)nc(N)c2n1)c1ccc(C(=O)N[C@@H](CCC(=O)O)C(=O)O)cc1 [METHOTREXATE] |  |  |  | 0.015 | > 100 | 0.024 |  |  |  |  |  |  |  |  |  |  |  | 
NC1=NC2(CCCC2)N(OCCOc2cccc(C(=O)/C=C/c3ccccc3)c2)C(N)=N1 | 7.88 | 5.10 | 5.34 | 0.26 | 24.1 | 0.77 | 16.1 |  |  |  |  |  |  |  |  |  |  | 
CC1(C)N=C(N)N=C(N)N1OCCOc1ccc(/C=C/C(=O)c2ccccc2)cc1 | 7.27 | 4.53 | 4.68 | 0.706 | 81.9 | 0.512 | 47.7 |  |  |  |  |  |  |  |  |  |  | 
CC1(C)N=C(N)N=C(N)N1OCCCOc1cccc(/C=C/C(=O)c2ccccc2)c1 | 8.49 | 5.39 | 5.55 | 0.011 | 48.2 | 0.013 | 29.8 |  |  |  |  |  |  |  |  |  |  | 
CC1(C)N=C(N)N=C(N)N1OCCCOc1cccc(C(=O)/C=C/c2ccccc2)c1 | 8.05 | 4.97 | 5.09 | 0.011 | 42.7 | 0.076 | 20.2 | Dose-dependent effect | Active | Dose-dependent effect | inactive |  |  |  |  |  |  | 
Cl.NC1=NC2(CCCC2)N(OCCCOc2cccc(C(=O)/C=C/c3ccccc3)c2)C(N)=N1 | 8.21 | 5.12 | 5.34 | 0.026 | 14.1 | 0.08 | 11.2 | Dose-dependent effect | Active | Dose-dependent effect | inactive | Active | Non-Toxic |  |  |  |  | 
NC1=NC2(CCCC2)N(OCCCOc2ccccc2)C(N)=N1 | 7.70 |  |  | 0.021 | > 100 | 0.077 | 90.8 | Dose-dependent effect |  |  | inactive |  |  | inactive |  |  |  | 
CC1(C)N=C(N)N=C(N)N1OCCCOc1cccc(C(=O)CCc2ccccc2)c1 | 8.41 |  |  | 0.01 | 34.2 | 0.036 | 25.9 |  |  |  |  |  |  |  |  |  |  | 
CC1(C)N=C(N)N=C(N)N1OCCOc1cccc(C(=O)/C=C/c2ccccc2)c1 | 7.45 | 4.97 | 5.16 | 0.17 | 49.9 | 0.719 | 40.7 |  |  |  |  |  |  |  |  |  |  | 
CC1(C)N=C(N)N=C(N)N1OCCCCOc1cccc(/C=C/C(=O)c2ccccc2)c1 | 8.32 | 5.22 | 5.42 | 0.034 | 34.7 | 0.086 | 15.5 |  |  |  |  |  |  |  |  |  |  | 
CC1(C)N=C(N)N=C(N)N1OCCOc1ccc(C(=O)/C=C/c2ccccc2)cc1 | 7.85 | 4.36 | 4.69 | 0.572 | 50.1 | 0.584 | 40.1 |  |  |  |  |  |  |  |  |  |  | 
CC1(C)N=C(N)N=C(N)N1OCCOc1cccc(/C=C/C(=O)c2ccccc2)c1 | 7.23 | 5.24 | 5.40 | 0.145 | 52.2 | 0.623 | 38.8 |  |  |  |  |  |  |  |  |  |  | 
CC1(C)N=C(N)N=C(N)N1OCCCCOc1ccc(/C=C/C(=O)c2ccccc2)cc1 | 8.40 | 4.50 | 4.68 | 0.026 | 42.9 | 0.141 | 14.8 |  |  |  |  |  |  |  |  |  |  | 
O=C(Cc1ccccc1)Cc1ccccc1 |  |  |  |  |  |  |  |  |  |  |  |  |  |  | Not Active | Not Active | inactive | inactive
CC1(C)N=C(N)N=C(N)N1OCCCOc1ccc(/C=C/C(=O)c2ccccc2)cc1 | 8.19 | 4.44 | 4.59 | 0.035 | 39 | 0.062 | 35.3 |  |  |  |  |  |  |  |  |  |  | 
CC1(C)N=C(N)N=C(N)N1OCCCCOc1ccc(C(=O)/C=C/c2ccccc2)cc1 | 8.47 | 4.35 | 4.57 | 0.039 | 24 | 0.087 | 14.2 |  |  |  |  |  |  |  |  |  |  | 
CC1(C)N=C(N)N=C(N)N1OCCCOc1ccccc1 | 8.28 |  |  | 0.036 | > 100 | 0.107 | > 100 | Dose-dependent effect |  |  | inactive |  |  | inactive |  |  |  | 
